In the library only some 2.5% were active in any assay of this set; here they are far more common.
PfG6PD inh = PfG6PD (Plasmodium falciparum) enzyme inhibition. AID 504690. inhibition, % at 20 µM. 0.78% of 350,000 active. PfGluPho enzyme, NADPH resazurin-diaphorase fluorescence;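 active = inhibition reaching at least a set limit at 20 µM in the primary screen, cut at about 59% in these data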
PGE2 EP2 inh = inhibitors of human EP2 prostaglandin E2 receptor; inhibition, % at 25 µM; 0.52% of 260,000 active; P43116; C6 glioma cells expressing human EP2, cAMP TR-FRET; cells stimulated with saturating PGE2;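 active = percent inhibition above 40 after rounding to a whole number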;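 note: rat C6 glioma host cells with rolipram phosphodiesterase inhibitor present; the protocol text gives 20 µM as final concentration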
EP2 modulator = modulates human prostaglandin E2 receptor EP2 signaling | P43116 | EP2-expressing cells, cAMP HTRF FRET, PGE2 co-stimulation | induction, % at 25 µM | 0.83% of 260,000 active | AID 940;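 active = compounds whose cAMP rise, as percent of the full-agonist control response, exceeds 60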;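 note: rat C6 glioma line stably carrying human EP2 under a CMV promoter; the protocol text gives 20 µM as final concentration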
HKDC1 inhibitor = inhibitors of human hexokinase HKDC1. Q2TB90. inhibition, % at 20 µM. recombinant HKDC1, G6PDH/diaphorase resazurin coupled fluorescence. 0.16% of 340,000 active;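 active = inhibition above about 35% when tested at 20 µM, limit read from the data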
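Test system: recombinant HKDC1 (HK5) hexokinase enzyme, produced in-house; Amount: enzyme 5 µg/mL final; Buffer or medium: Tris pH 8.0 buffer with MgCl2, Tween-20, BSA, BME; Reagent: glucose and ATP substrates; Doses: 20 µM test compound, 1% DMSO; Incubation: 90 min reaction incubation at room temperature, dark; Detection: resorufin fluorescence at 613 nm.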
PHOSPHO1 block = blocks human PHOSPHO1 phosphatase activity; Q8TCT1; inhibition, % at 13.3 µM; recombinant PHOSPHO1, absorbance phosphatase assay; 1.1% of 290,000 active; in the data active = inhibition above about 60%
Target sequence (Q8TCT1 whole entry, looked up): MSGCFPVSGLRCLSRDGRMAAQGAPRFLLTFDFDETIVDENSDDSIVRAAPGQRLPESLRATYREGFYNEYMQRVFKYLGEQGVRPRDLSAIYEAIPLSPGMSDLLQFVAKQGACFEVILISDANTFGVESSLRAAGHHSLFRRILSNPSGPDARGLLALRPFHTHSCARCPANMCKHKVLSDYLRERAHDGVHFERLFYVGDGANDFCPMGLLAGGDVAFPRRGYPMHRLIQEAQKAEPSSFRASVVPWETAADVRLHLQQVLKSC
Tb hexokinase = T. brucei hexokinase 1 inhibition. recombinant TbHK1, G6PDH-coupled NADH A340. AID 1430. inhibition, % at 10 µM. 0.11% of 220,000 active;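 active = inhibition of 50% or more in the single-dose primary screen; inactive = inhibition below 50%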
Numbers stand for hits; - = inactive; . = no result shown.

SMILES	PfG6PD inh	PGE2 EP2 inh	EP2 modulator	HKDC1 inhibitor	PHOSPHO1 block	Tb hexokinase
Cc1oc(C2CC2)cc1C(=O)N[C@@H](C)Cn1nnc2ccccc21	.	-	-	.	.	.
CCOc1ccc(-c2nnn(Cc3nc4ccccc4c(=O)[nH]3)n2)cc1	.	-	-	.	.	.
Cc1csc(NC(=O)CN2CCC(c3ccncc3)CC2)n1	.	-	-	.	.	.
CCOC(=O)CNC(=O)c1cc(-c2ccc3c(c2)OCCO3)oc1C	-	-	-	-	-	-
Oc1cc(CN2COc3ccccc32)c(O)cc1CNC1CCCCC1	.	118	-	.	.	.
CC1CCCC(C)N1C(=O)Cn1ncn2c(cc3ccsc32)c1=O (stereo not drawn)	.	.	-	.	.	.
CCCCc1ccc(Nc2nc(CCC)cc(=O)[nH]2)cc1	-	-	60.6	-	-	-
CC1(C)Cc2c(C#N)c(N)sc(=S)c2CS1	-	-	-	-	101	-
Cc1cnc(NC(=O)c2nn(C)cc2[N+](=O)[O-])s1	-	46.2	-	-	-	-
CCCCNC(=O)c1ccc(Cn2c(=S)[nH]c3c([nH]c4ccc(OC)cc43)c2=O)cc1	-	-	-	-	-	-
CSc1ccccc1NC(=O)c1ccccc1	-	-	-	-	-	-
c1ccc(CCc2nn3c(C4COc5ccccc5O4)nnc3s2)cc1 (stereo not drawn)	-	-	-	-	-	-
COc1cc(N)c2ncccc2c1Br	-	.	.	-	.	.
COCCOc1cc(NCc2ccccc2)c2ncn(C(C)C)c2c1	-	.	.	-	.	.
CCOc1ccccc1-n1c(COc2ccc(OC)cc2)nnc1SCC(N)=O	.	-	-	.	.	.
COCCCNC(=O)c1cccnc1N1CCN(C(=O)c2ccco2)CC1	.	-	-	.	.	.
COc1ccc(C(=O)NC(=S)Nc2ccc(S(=O)(=O)Nc3cc(OC)ncn3)cc2)cc1	-	-	-	-	-	.
Cc1ccc(S(=O)(=O)NCC(=O)OCc2nnc(-c3ccccc3)o2)cc1	-	.	.	-	65	.
Brc1ccc(-c2nn3c(-c4ccco4)nnc3s2)o1	-	43	-	-	99	-
c1ccc(Nc2nc(NCc3ccco3)c3ccccc3n2)cc1	-	62	-	-	-	-
Nc1ccc(N2CCN(c3cccc(Cl)c3)CC2)cc1	-	-	-	-	-	-
Cc1cccc(-c2nnc(SCC(=O)NCc3ccc4c(c3)OCO4)n2C)c1	-	-	-	-	72	-
CC(C)(C)C1CCc2c(sc3nc(SCC(=O)N4CCCC4)[nH]c(=O)c23)C1 (stereo not drawn)	.	-	-	.	.	.
CCN(CC)c1ccc(NC(=O)c2ccc(Br)o2)cc1	-	-	-	-	71	-
COCc1nnc(NC(=O)c2ccc(C)cc2)s1	.	-	-	.	.	.
SMILES	PfG6PD inh	PGE2 EP2 inh	EP2 modulator	HKDC1 inhibitor	PHOSPHO1 block	Tb hexokinase
CN(C)c1nc(SCc2ccc(Cl)cc2)nc2c1CCCC2	-	-	62	-	-	-
CCc1ccc2[nH]c(=O)c(CN(CCN(CC)CC)C(=O)Nc3ccc(F)cc3)cc2c1	.	-	-	.	.	.
CCOC(=O)C1CSc2[nH]c(=O)sc2C1c1ccccc1 (stereo not drawn)	-	-	-	-	93	-
Oc1ccc(Cl)cc1Cc1cc(Cl)cc(Cc2cc(Cl)ccc2O)c1O	.	58	-	.	.	.
Cc1ncc([N+](=O)[O-])n1CC(=O)N/N=C/c1ccccc1F	-	-	-	-	68	-
COc1ccc(-c2ccc3c(N)c(C(=O)c4cccc(OC)c4)sc3n2)cc1	-	-	-	-	88.6	-
O=C(CCC1CCCN(C(=O)c2ccc3[nH]ccc3c2)C1)N1CCN(c2ccccn2)CC1 (stereo not drawn)	-	-	-	-	64	-
CC(N)c1ccc2c(c1)OCCO2 (stereo not drawn)	.	-	-	.	.	.
O=C(Nc1ccccc1Cl)c1ccccc1Cc1ccccc1	-	-	63.9	-	-	-
Cc1ccc2nc(C)cc(SCC(=O)N/N=C/c3ccco3)c2c1	-	.	.	-	-	.
COc1ccc(C2CC(C(F)(F)F)n3nc(C(=O)O)cc3N2)cc1OC (stereo not drawn)	-	-	62	-	-	-
COc1ccc(-c2ccc(=O)n(C[C@H](C)NC(=O)c3cc(C)no3)n2)cc1	.	-	-	.	.	.
Cc1ccc(OCc2nn3c(-c4ccco4)nnc3s2)cc1	-	-	63	-	-	-

Screening results deposited in PubChem BioAssay by several laboratories.
